PG9 Ab binder – PG9 antibody binding by small molecule. TR-FRET gp120-PG9 antibody binding. 0.43% of 360,000 active. inhibition, % at 6.7 µM; in the data active = inhibition above about 8.5%
T cruzi inh – blocks replication of Trypanosoma cruzi | T. cruzi beta-gal in NIH3T3, luminescence, 90 h | inhibition, % (no concentration beside the values) | 1.4% of 300,000 active;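 active = mean inhibition across valid replicates above about 55%, limit read from the data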;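 note: signal also drops with host cell toxicity which is not excluded here; 0% = plate median of DMSO wells and 100% = zero luminescence signal; higher percent means less beta-gal luminescence so fewer parasites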
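Assay system: NIH/3T3 fibroblasts plus reporter T. cruzi. Amount: NIH/3T3 cells, 5,000 per well. Buffer or medium: DMEM, 2% fetal bovine serum. Doses: compound pinned at 50 nL/well, DMSO. Schedule: ≥90 h infection period, 3 h prior cell attachment. Signal: luminescent β-galactosidase signal after 60 min lysis. Read-out: parasite load inhibition, %.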
NR1D1 modulator – modulates human Rev-erb alpha binding to DNA; Rev-erbα–FITC-DNA binding, fluorescence polarization, 90 min; 0.79% of 370,000 active; P20393; activity, % at 10 µM; AID 1259318;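 active = activity above about 14%, limit read from the data; passing the limit was not always enough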;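 note: 0% = DMSO wells with 35 nM protein and 100% = DMSO wells with 750 nM protein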
Target sequence (P20393 whole entry, looked up): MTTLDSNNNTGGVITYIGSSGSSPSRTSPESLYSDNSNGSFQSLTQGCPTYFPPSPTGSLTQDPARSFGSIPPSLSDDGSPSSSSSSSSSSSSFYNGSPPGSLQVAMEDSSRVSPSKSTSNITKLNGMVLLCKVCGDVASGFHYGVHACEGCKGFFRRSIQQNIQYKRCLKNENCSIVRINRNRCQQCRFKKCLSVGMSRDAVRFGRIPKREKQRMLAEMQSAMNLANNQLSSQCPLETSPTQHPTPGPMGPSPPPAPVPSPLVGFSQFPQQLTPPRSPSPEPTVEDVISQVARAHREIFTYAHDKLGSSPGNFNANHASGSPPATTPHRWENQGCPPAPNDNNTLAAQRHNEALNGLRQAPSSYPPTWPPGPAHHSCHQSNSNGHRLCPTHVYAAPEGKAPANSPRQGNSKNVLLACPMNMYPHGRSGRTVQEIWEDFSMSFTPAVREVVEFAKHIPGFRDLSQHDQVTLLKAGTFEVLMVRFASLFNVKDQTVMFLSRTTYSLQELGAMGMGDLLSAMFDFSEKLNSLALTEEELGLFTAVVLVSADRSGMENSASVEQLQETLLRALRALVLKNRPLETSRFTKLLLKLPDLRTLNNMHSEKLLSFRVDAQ
beta cell repl – inducers of beta-cell replication in MIN6 cells. MIN6 cells proliferation, ATPlite luminescence, 48 h; cells starved in 0.2% serum; 100% = growth in 10% serum. proliferation, % at 10 µM. 0.29% of 330,000 active. AID 2380;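 active = compounds whose signal lies at least 3.5 SD above the mean of all wells on their plate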;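 note: 0% = DMSO-treated cells in low-serum medium and 100% = 10% serum control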
hiPSC survival – increases survival of single human iPS cells; hiPSC single-cell survival, ATPlite luminescence; 100% = ROCK inhibitor wells, 0% = DMSO; survival enhancement, % at 20 µM; 0.044% of 360,000 active; AID 602274; in the data active = survival enhancement above about 18%;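 note: cells exposed to compounds for 16 hours before the ATP read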
H9c2 TAG inh – inhibitors of triacylglycerol accumulation; inhibition, % at 12.5 µM; H9c2 cells, Nile Red lipid (TAG) fluorescence; cells loaded with 200 µM oleic acid; 0.66% of 230,000 active;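 active = pattern-corrected inhibition of lipid staining of at least 50% with the nuclear-stain viability signal not falling by more than 50%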;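 note: 0% = DMSO wells and 100% = triacsin C control wells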
Starred values were filed as active, the others as inactive; . = not tested or not shown. In the library only some 2.9% were active in any assay of this set; here they are far more common.

SMILES	PG9 Ab binder	T cruzi inh	NR1D1 modulator	beta cell repl	hiPSC survival	H9c2 TAG inh
Cc1ccc(NP(=O)(Nc2ccc(C)cc2)Oc2ccccc2)cc1	-0.3	-4.9	2.1	-5.6	-0.8	-1.8
CCOc1ccccc1CNCCc1ccc2c(c1)OCO2	0.4	15.4	-2.6	1.0	-0.5	.
Clc1ccc(NC2=NCCCS2)cc1Cl	1.2	54.8*	0.2	-3.2	1.0	.
Cn1c(O)c(C=NCCCNC2CCCCC2)c(=O)n(C)c1=O	0.3	8.8	1.1	0.0	1.5	-2.3
O=[N+]([O-])c1ccc(N2CCOCC2)c2c1no[n+]2[O-]	-3.6	.	14.9	.	-6.2	121.4*
CCCCCCOc1ccc(CN2CCN(C)CC2)cc1	0.3	68.3*	-5.2	-5.9	0.1	.
CN1CCc2nc3sc(C#N)c(N)c3c(-c3cccs3)c2C1	-7.1	66.6*	-4.9	1.7	5.9	.
CN1Cc2cnnn2-c2ccccc2C1C#N (stereo not drawn)	-2.4	.	-7.5	.	39.8*	-1.1
CCc1ccc(CN2CCCC(C(=O)c3sccc3C)C2)o1 (stereo not drawn)	-0.4	54.8*	-6.6	-1.5	1.8	-9.7
Cc1ccccc1CC(=O)N(CCN(C)C)CC1CCCN(Cc2ccccc2F)C1 (stereo not drawn)	-1.9	22.9	4.0	-1.1	0.2	2.7
COc1cc(C(C)=O)ccc1OC(=O)N(C)c1ccccc1	1.7	-4.5	-0.4	-1.8	0.1	17.2
Cc1ccsc1C(=O)C1CCCN(Cc2cnc(N3CCOCC3)s2)C1 (stereo not drawn)	-0.3	59.8*	6.0	-4.1	-0.4	-11.5
Cc1ccc(Cn2cc(C=O)c3ccccc32)cc1	-0.3	-3.2	1.7	0.0	-0.8	.
Cn1ncnc2c(=O)n(C)c(=O)nc1-2	.	62.6*	.	-4.3	-5.2	.
CCOc1ccc([N+](=O)[O-])cc1CNCCc1ccccc1	-1.6	29.6	-2.0	-1.7	0.1	-7.6
COc1cc2c3c(c1OC)Oc1ccc(cc1)C[C@H]1c4c(cc(OC)c(OC)c4Oc4ccc(cc4)C[C@@H]3N(C)CC2)CCN1C	-0.4	.	-6.4	-6.2	-2.6	86.5*
CCC(C)n1c(O)c(/C=N/Nc2ccccc2)c(=O)[nH]c1=S (stereo not drawn)	-3.1	-5.2	0.1	0.0	0.2	.
FC(F)(F)Oc1ccc(NC2=NCCCS2)cc1	-0.4	25.4	-0.6	-5.5	-0.5	.
CCN1CCN(c2ccc(N)cc2C)CC1	-0.2	2.5	0.2	-0.9	-0.6	3.1
CN1C2CCC1/C(=C/c1ccccn1)C(=O)/C2=C\c1ccccn1	-1.3	.	-0.9	.	34.5*	.
NCCc1nc2ccccc2s1	0.3	-13.9	2.3	-1.3	-0.5	-1.1
C[n+]1c(-c2ccccc2)c2cc(N)ccc2c2ccc(N)cc21	-17.5	61.9*	-21.8	-7.6	-1.9	6.7
CC12CCC3C(CC=C4CC(O)CCC43C)C1C/C(=C\c1cccc(F)c1)C2=O (stereo not drawn)	-1.8	3.0	0.4	0.0	-1.8	.
CCCCNC(=S)N1CCn2cccc2C1c1cccnc1 (stereo not drawn)	0.6	64.6*	4.8	0.1	0.4	-1.1
O=c1[nH]sc2cc(F)ccc12	2.6	86.9*	3.2	.	-0.7	23.3
SMILES	PG9 Ab binder	T cruzi inh	NR1D1 modulator	beta cell repl	hiPSC survival	H9c2 TAG inh
Cc1ccsc1C(=O)C1CCCN(Cc2cnc(N(C)C)s2)C1 (stereo not drawn)	.	58.6*	.	2.9	.	.
CC/C(=C\C=C\[C@@H]1C=C[C@@H]2CCC[C@H]2[C@@H]1C(=O)c1ccc[nH]1)[C@@H]1O[C@@H]([C@@H](C)C(=O)O)CC[C@@H]1C	.	65.1*	.	-6.1	.	.
CCCCn1c(O)c(C(CC)=NCCCN(C)C)c(=O)[nH]c1=O	-0.8	56.9*	6.1	0.0	5.1	.
O=C1NC(=O)C(=Cc2csc3ccccc23)C(=O)N1	-2.9	-9.0	7.2	-1.8	-0.4	.
COC(=O)C1=C(c2ccc3ccccc3c2)C[C@@H]2CC[C@H]1N2C	-0.1	.	3.8	-0.3	-2.8	-23.1
COC(=O)C1=C(N)Oc2c(c(=O)oc3ccccc23)[C@]12C(=O)N(C)c1ccccc12	-1.6	-16.3	-1.4	1.8	6.8	-0.2
CCOc1ccc(CNCCc2ccc3c(c2)OCO3)cc1	1.3	67.3*	-2.4	-2.9	-0.6	.
Cc1ccsc1C(=O)C1CCCN(Cc2sc(N(C)C)nc2Cl)C1 (stereo not drawn)	1.3	47.1	4.1	0.4	-0.4	-13.2
COC(=O)C1=C(C(=O)OC)C2OC1c1cc3ccccc3cc12	-0.3	.	-2.1	.	-3.6	70.4*
C=CCN1C(=O)NC(=O)/C(=C/c2ccoc2)C1=O	-2.2	-5.4	-5.9	-1.8	-1.3	.
O=C(CSC1c2ccccc2-c2ccccc21)N/N=C/c1ccccc1O	-2.0	59.7*	-3.6	-5.7	-1.4	.
Ic1ccccc1CN[C@@H]1C2CCN(CC2)[C@@H]1C(c1ccccc1)c1ccccc1	0.2	.	-1.4	-7.6	-5.4	73.9*
c1ccc(Nc2ccc3ccccc3c2)cc1	-2.3	.	6.0	.	3.1	.
CCN(CC)c1ccc(/C=C2\C(=O)NC(=O)N(Cc3ccco3)C2=O)cc1	-1.9	-11.2	3.9	5.3	-2.0	.
O=[N+]([O-])c1oc2ccc3ccccc3c2c1CCO	-0.9	.	-10.6	.	-2.5	4.3
CCCCn1c(O)c(C(C)=Nc2ccc3c(c2)CCC3)c(=O)[nH]c1=O	-2.8	-0.2	8.3	1.0	1.9	-2.6
CCc1nc2ccc(N3CCN(C)CC3)cc2nc1CC	-0.8	10.7	-2.0	-1.4	1.0	-10.3
CCCCn1c(O)c(C(C)=NCCCN(CC)CC)c(=O)[nH]c1=O	1.3	58.4*	-0.6	-0.3	0.8	.
COc1ccc(CNCCc2c(C)[nH]c3ccc(OC(F)(F)F)cc23)c(OC)c1	0.6	58.7*	6.0	-6.7	-0.3	.
Cc1ccsc1C(=O)C1CCCN(Cc2cnn(C(C)C)c2)C1 (stereo not drawn)	-1.5	65.9*	-2.3	-4.6	-1.8	.
CNC(=S)N1CCn2cccc2C1c1cccnc1 (stereo not drawn)	-0.3	36.2	1.7	1.9	0.0	-1.1
O=C(CSC1c2ccccc2-c2ccccc21)N/N=C/c1ccc(C(=O)O)cc1	-1.9	-23.7	-0.1	2.7	1.0	-6.6
CC(C)(C)C(=O)N1Cc2cnnn2-c2ccccc2C1C#N (stereo not drawn)	-1.5	.	1.0	.	5.2	-2.9
CCCCn1c(O)c(C(C)=NCCCN(C)C)c(=O)[nH]c1=O	-1.2	44.9	-1.8	-1.8	-2.5	.
Cc1ccc(NC2=NCCCS2)cc1Cl	1.2	33.3	-3.7	-3.5	0.2	.
CC(C)Nc1ccc(Nc2ccccc2)cc1	-3.9	56.1*	3.7	-7.3	-0.5	41.9
O=[N+]([O-])c1ccc(CNCCc2ccccc2)cc1	-1.4	58.6*	-1.4	2.0	-0.8	.
c1ccc2sc(C3CCNCC3)nc2c1	1.1	64.0*	-2.8	.	-0.7	.
CCc1ccc(CN2CCN(Cc3ccc(SC)cc3)CC2)cc1	-1.3	70.2*	3.9	-0.9	-1.4	.

Compound activity from PubChem.
